Each block holds one molecule with its values, some of them ahead of it.
Columns and labels:
[1] = test system: Heart; test: Toxicity in langendorff isolated rabbit heart assessed as effect on QT interval prolongation up to 10 uM by whole heart assay; type: tissue-based, Oryctolagus cuniculus
Summary of the method: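 Langendorff isolated rabbit heart, ex vivo whole-heart preparation. QT interval monitored at concentrations up to 10 µM.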

[2] = Octanol-water partition coefficient, log P of the compound; type: physicochemical
[3] = test system: Brain; test: Drug level in DBA/2 mouse brain at 30 umol/kg, po after 4 hrs; type: ADME, organism-based; details: in vivo
Summary of the method: (§1)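 Mice (n = 6) dosed 30 µmol/kg po. Brain and plasma levels measured at 1 h and 4 h after dosing, reported as pmol/g.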

[4] = test system: Mus musculus; test: Plasma concentration in DBA/2 mouse at 30 umol/kg, po after 4 hrs; type: ADME, organism-based; details: in vivo; summary of the method: as §1
[5] = test system: Mus musculus; test: Plasma concentration in DBA/2 mouse at 30 umol/kg, po after 1 hr; type: ADME, organism-based; details: in vivo; summary of the method: as §1
[6] = target: Acetylcholine receptor; alpha1/beta1/delta/gamma (Homo sapiens, UniProt P02708+P07510+P11230+Q07001); test: Antagonist activity at human alpha-1-beta-1-gamma-delta nAChR expressed in human TE671 cells by calcium influx assay; type: functional, cell-based, TE-671
[7] = species: Homo sapiens; test: Selectivity for human 5HT3 receptor over human alpha7 nAChR
[8] = target: Voltage-gated inwardly rectifying potassium channel KCNH2 (Homo sapiens, UniProt Q12809); test: Inhibition of human ERG by patch-clamp technique
[9] = Protein binding in rat plasma assessed as fraction unbound; type: ADME, cell-free
Summary of the method: (§2)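 Binding to human and rat plasma protein, reported as the free (unbound) fraction in %.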

[10] = Protein binding in human plasma assessed as fraction unbound; type: ADME, cell-free; summary of the method: as §2
[11] = Metabolic stability in mouse liver microsomes assessed as hepatic extraction ratio; type: ADME, Microsome; details: read-out: Activity
Summary of the method: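 Compound incubated with mouse or human liver microsomes. In vitro hepatic extraction ratio reported as % compound depleted at the end of the experiment; half-life also given.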

[12] = target: Neuronal acetylcholine receptor; alpha3/beta4 (Homo sapiens, UniProt P30926+P32297); test: Antagonist activity at human alpha3beta4 nAChR expressed in HEK293 cells by calcium influx assay; type: functional, cell-based
[13] = Inhibition of sodium channel at 30 uM by patch-clamp technique
[14] = target: Neuronal acetylcholine receptor; alpha4/beta2 (Homo sapiens, UniProt P17787+P43681); test: Antagonist activity at human alpha4beta2 nAChR expressed in HEK293 cells by calcium influx assay; type: functional, cell-based
[15] = species: Homo sapiens; test: Selectivity for human alpha-1-beta-1-gamma-delta nAChR over human alpha7 nAChR
[16] = species: Homo sapiens; test: Selectivity for human alpha3beta4 nAChR over human alpha7 nAChR
[17] = species: Homo sapiens; test: Selectivity for human alpha4beta2 nAChR over human alpha7 nAChR
[18] = target: Neuronal acetylcholine receptor subunit alpha-7 (Homo sapiens, UniProt P36544); test: Agonist activity at human recombinant alpha7 nAChR expressed in rat GH3 cells by calcium influx assay; type: functional, cell-based
Summary of the method: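 GH3 cells recombinantly expressing human α7 nAChR; agonist activity. Each compound run in duplicate. EC50 taken from individual 8-point concentration-response curves and expressed as pEC50, with Emax given in %.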

[19] = target: T1, 5-hydroxytryptamine receptor 3A (Homo sapiens, UniProt P46098); test: Antagonist activity at human 5HT3 receptor by calcium influx assay; type: functional
T1 sequence (P46098 whole entry): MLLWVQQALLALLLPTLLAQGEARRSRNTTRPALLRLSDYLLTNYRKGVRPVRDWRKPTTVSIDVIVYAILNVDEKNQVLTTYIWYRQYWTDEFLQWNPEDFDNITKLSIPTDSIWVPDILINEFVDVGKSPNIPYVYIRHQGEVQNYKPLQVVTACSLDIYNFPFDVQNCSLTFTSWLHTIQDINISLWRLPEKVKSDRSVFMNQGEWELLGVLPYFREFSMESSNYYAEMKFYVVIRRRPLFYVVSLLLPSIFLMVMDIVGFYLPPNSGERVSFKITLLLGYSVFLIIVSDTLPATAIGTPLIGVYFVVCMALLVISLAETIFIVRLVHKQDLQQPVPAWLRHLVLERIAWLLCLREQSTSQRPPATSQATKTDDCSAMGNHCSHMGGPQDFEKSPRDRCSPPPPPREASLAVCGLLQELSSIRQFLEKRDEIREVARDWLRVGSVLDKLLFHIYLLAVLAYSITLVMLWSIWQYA

[20] = test system: Brain; test: Drug level in DBA/2 mouse brain at 30 umol/kg, po after 1 hr; type: ADME, organism-based; details: in vivo; summary of the method: as §1
[21] = target: T2, Muscarinic acetylcholine receptor M1 (Homo sapiens, UniProt P11229); test: Inhibition of human recombinant muscarinic M1 receptor
T2 sequence (P11229 whole entry): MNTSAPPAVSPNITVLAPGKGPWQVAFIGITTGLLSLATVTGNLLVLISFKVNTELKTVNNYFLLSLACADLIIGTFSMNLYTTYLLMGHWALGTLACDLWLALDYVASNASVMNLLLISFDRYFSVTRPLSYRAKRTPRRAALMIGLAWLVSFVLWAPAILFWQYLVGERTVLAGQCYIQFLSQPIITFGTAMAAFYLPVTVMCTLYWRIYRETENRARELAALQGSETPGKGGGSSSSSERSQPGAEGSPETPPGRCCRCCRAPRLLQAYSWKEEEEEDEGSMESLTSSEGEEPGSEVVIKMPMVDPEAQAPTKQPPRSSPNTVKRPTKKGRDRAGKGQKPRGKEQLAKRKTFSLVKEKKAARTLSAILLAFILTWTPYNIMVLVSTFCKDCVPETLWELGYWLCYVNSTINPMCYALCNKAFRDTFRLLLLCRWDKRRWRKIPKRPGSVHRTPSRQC

[22] = target: T3, Muscarinic acetylcholine receptor M4 (Homo sapiens, UniProt P08173); test: Inhibition of human recombinant muscarinic M4 receptor
T3 sequence (P08173 whole entry): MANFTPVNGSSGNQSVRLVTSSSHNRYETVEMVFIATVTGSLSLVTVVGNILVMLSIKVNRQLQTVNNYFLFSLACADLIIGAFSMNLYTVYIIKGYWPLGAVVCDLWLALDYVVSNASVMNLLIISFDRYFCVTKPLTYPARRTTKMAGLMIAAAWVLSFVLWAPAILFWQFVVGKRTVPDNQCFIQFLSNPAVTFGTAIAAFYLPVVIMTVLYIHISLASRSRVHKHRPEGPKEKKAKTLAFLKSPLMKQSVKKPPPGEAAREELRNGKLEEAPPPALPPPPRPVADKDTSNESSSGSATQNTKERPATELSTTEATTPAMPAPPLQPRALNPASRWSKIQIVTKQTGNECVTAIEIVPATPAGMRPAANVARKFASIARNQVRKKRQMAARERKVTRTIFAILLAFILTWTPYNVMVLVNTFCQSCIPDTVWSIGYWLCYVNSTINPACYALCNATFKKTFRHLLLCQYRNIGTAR

[23] = target: Muscarinic acetylcholine receptor M3 (Homo sapiens, UniProt P20309); test: Inhibition of human recombinant muscarinic M3 receptor
[24] = target: T4, Muscarinic acetylcholine receptor M2 (Homo sapiens, UniProt P08172); test: Inhibition of human recombinant muscarinic M2 receptor
T4 sequence (P08172 whole entry): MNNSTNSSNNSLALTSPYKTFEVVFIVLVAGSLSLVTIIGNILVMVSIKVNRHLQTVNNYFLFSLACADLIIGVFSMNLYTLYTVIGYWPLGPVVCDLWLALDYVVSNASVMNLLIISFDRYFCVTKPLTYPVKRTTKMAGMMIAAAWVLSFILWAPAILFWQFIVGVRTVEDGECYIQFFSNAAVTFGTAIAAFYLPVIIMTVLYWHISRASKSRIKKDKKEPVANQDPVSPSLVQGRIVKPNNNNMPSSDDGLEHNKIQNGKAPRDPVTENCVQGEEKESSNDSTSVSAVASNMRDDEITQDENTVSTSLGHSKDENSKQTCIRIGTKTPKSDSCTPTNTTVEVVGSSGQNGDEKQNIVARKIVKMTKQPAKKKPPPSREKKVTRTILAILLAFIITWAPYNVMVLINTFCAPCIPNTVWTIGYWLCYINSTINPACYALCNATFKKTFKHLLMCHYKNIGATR

[25] = target: T5, Muscarinic acetylcholine receptor M5 (Homo sapiens, UniProt P08912); test: Inhibition of human recombinant muscarinic M5 receptor
T5 sequence (P08912 whole entry): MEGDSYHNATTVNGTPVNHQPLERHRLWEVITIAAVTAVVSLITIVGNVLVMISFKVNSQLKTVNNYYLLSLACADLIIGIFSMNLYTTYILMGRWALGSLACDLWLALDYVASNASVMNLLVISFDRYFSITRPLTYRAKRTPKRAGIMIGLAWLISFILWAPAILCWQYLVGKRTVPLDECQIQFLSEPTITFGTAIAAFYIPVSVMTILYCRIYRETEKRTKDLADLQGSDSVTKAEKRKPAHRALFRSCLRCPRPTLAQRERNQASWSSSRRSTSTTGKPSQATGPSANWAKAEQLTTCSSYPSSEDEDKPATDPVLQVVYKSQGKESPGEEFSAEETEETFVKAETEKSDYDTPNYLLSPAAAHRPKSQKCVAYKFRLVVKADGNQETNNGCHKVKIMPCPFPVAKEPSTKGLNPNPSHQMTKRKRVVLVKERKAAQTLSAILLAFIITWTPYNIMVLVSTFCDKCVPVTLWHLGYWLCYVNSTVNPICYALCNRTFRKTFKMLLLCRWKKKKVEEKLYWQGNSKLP

Chain of Neuronal acetylcholine receptor subunit alpha-7 (P36544 whole entry): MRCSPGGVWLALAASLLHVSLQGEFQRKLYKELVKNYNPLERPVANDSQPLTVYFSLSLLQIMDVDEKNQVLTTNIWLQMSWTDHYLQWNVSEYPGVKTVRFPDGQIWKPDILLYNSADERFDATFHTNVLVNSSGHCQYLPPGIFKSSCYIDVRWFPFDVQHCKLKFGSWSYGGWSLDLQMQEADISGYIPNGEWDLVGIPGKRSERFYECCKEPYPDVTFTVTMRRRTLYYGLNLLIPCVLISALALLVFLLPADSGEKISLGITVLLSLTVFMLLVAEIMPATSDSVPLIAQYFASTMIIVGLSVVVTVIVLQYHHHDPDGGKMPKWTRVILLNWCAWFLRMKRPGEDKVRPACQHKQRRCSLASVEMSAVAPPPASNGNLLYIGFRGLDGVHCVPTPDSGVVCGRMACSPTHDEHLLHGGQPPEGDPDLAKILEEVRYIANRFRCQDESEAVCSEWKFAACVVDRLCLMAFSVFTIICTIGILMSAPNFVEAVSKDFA
Chain of Neuronal acetylcholine receptor; alpha4/beta2 (P17787 whole entry): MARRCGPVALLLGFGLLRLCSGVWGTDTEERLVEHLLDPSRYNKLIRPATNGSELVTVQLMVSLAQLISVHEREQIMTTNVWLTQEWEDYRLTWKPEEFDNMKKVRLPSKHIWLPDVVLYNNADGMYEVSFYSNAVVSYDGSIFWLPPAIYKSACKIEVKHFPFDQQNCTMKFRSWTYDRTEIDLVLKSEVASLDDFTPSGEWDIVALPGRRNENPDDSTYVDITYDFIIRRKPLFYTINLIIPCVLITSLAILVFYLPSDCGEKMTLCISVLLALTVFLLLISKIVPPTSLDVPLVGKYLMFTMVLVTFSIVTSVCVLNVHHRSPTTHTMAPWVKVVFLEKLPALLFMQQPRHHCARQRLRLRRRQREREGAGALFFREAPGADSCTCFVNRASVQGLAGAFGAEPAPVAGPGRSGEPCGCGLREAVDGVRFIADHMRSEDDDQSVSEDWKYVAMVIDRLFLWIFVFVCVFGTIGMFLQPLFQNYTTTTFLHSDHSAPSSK
Chain of Neuronal acetylcholine receptor; alpha4/beta2 (P43681 whole entry): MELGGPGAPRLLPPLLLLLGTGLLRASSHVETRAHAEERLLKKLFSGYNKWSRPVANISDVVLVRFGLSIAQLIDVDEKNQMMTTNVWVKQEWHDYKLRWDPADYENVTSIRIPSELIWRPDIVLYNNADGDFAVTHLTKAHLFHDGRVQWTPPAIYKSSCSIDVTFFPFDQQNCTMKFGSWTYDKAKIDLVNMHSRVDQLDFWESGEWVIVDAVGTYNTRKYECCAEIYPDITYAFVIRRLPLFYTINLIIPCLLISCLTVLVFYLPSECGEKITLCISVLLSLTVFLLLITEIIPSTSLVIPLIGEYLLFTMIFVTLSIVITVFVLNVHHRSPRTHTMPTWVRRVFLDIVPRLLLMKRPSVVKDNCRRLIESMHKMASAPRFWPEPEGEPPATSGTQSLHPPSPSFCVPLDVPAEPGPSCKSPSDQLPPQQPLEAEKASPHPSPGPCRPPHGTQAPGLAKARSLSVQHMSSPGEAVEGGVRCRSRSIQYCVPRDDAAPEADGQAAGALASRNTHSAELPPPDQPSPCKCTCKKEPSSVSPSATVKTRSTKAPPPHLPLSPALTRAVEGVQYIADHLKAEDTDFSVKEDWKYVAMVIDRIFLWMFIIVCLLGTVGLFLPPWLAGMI
Chain of Neuronal acetylcholine receptor; alpha3/beta4 (P30926 whole entry): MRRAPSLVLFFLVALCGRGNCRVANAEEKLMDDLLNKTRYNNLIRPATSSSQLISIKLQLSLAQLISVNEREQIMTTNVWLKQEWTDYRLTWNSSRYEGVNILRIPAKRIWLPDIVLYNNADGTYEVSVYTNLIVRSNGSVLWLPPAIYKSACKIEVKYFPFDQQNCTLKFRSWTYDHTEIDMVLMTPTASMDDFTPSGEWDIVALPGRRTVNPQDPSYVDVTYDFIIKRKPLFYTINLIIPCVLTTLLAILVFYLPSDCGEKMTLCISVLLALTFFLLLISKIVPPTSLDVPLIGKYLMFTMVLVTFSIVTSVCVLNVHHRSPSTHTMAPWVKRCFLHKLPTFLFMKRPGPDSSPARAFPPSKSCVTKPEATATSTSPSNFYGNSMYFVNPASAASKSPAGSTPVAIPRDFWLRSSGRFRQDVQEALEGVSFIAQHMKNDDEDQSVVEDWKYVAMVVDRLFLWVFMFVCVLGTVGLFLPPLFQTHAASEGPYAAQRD
Chain of Neuronal acetylcholine receptor; alpha3/beta4 (P32297 whole entry): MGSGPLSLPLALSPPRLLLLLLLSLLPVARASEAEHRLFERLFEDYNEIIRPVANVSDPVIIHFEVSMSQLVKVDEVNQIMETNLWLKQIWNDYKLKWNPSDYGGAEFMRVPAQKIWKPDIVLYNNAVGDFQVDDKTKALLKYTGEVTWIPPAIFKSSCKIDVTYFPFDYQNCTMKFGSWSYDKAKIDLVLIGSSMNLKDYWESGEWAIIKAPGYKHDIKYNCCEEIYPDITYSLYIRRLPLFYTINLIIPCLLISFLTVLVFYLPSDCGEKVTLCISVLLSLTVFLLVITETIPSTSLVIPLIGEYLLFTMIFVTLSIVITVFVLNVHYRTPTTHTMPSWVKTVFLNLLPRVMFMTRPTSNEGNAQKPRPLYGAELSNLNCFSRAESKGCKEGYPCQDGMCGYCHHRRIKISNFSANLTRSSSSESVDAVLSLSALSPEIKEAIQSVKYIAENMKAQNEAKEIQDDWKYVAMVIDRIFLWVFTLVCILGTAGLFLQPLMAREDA
Chain of Acetylcholine receptor; alpha1/beta1/delta/gamma (P02708 whole entry): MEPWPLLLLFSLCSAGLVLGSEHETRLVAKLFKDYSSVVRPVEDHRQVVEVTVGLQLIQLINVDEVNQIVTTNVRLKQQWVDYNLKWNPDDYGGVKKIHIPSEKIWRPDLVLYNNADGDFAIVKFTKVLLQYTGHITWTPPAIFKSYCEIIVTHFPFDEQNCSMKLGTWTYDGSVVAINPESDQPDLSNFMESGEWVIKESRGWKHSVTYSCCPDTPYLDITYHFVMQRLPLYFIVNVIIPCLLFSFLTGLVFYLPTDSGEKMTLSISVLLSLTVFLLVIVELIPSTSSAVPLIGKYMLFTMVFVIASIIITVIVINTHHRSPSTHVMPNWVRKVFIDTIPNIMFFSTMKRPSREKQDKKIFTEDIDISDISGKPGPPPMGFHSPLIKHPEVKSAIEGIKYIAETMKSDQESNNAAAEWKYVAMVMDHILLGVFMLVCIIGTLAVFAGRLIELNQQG
Chain of Acetylcholine receptor; alpha1/beta1/delta/gamma (P07510 whole entry): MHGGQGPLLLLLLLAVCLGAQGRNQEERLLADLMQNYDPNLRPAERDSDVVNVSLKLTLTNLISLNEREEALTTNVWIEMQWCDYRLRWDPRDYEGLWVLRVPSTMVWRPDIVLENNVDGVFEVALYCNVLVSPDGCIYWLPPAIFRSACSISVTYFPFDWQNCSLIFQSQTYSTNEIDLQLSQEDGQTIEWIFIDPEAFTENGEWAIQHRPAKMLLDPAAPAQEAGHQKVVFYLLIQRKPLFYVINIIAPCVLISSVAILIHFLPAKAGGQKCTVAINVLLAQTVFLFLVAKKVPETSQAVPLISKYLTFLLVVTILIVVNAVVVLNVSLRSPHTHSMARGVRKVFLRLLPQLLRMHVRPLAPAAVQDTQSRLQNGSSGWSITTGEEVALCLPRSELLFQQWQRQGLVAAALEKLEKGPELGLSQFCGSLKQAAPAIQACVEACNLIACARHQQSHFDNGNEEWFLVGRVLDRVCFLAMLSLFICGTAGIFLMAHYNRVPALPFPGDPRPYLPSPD
Chain of Acetylcholine receptor; alpha1/beta1/delta/gamma (P11230 whole entry): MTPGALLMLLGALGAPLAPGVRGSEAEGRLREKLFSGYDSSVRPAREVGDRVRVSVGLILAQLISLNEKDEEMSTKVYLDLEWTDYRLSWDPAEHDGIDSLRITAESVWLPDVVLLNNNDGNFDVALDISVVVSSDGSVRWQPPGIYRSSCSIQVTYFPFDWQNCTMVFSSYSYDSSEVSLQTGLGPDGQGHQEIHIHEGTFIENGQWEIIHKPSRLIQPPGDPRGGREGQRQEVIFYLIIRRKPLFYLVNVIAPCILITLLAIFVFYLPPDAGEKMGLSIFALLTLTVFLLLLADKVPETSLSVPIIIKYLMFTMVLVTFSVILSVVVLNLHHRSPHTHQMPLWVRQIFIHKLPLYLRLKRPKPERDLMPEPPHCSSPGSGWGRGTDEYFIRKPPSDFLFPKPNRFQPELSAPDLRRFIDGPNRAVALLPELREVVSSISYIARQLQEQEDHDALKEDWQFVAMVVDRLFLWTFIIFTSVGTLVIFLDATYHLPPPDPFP
Chain of Acetylcholine receptor; alpha1/beta1/delta/gamma (Q07001 whole entry): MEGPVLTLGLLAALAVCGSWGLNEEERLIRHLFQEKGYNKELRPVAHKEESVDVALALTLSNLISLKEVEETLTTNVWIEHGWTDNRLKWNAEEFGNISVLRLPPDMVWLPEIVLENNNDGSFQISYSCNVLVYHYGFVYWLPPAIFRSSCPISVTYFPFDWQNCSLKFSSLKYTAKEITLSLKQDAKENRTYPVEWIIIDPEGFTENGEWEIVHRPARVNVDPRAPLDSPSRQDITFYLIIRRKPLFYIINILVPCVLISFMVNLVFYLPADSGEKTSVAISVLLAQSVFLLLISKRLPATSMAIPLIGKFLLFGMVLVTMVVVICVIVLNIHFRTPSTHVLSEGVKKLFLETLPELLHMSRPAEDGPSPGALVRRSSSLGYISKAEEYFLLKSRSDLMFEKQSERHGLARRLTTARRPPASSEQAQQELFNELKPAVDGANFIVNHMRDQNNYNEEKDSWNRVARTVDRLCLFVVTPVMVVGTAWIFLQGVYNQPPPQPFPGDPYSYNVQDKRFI

- logP [2]: 3.7
- Drug uptake [3]: 64 pmol/g
- Cp [4]: 4 pmol/g
- Cp [5]: 18 pmol/g
- IC50 [6]: 12.6 µM
- Ratio [7]: 26400
- fraction unbound [9]: 0.31
- fraction unbound [10]: 0.17
- hepatic extraction ratio [11]: 0.9
- IC50 [12]: 1.26 µM
- inhibition [13]: 33%
- IC50 [14]: 7.94 µM
- Ratio [15]: 1300
- Ratio [16]: 126
- Ratio [17]: 820
- EC50 [18]: 0.01 µM
- Emax [18]: 104%
- IC50 [19]: 251 µM
- Drug uptake [20]: 239 pmol/g
SMILES: CN1C(=O)[C@@H](CN2CCCCC2)C[C@H]1C#Cc1ccccc1 (relative stereo)
- Activity [1]: Non-toxic
- IC50 [8]: 6.85 µM

SMILES: C[C@H](OC(=O)N[C@@H]1CN2CCC1CC2)c1ccccc1F
- IC50 [6]: 126 µM
- Ratio [7]: 200
- IC50 [21]: > 10 µM
- IC50 [22]: > 10 µM
- IC50 [12]: 20 µM
- IC50 [14]: 25.1 µM
- Ratio [15]: 1260
- IC50 [23]: > 10 µM
- Ratio [16]: 200
- IC50 [24]: > 10 µM
- Ratio [17]: 251
- IC50 [25]: > 10 µM
- IC50 [19]: 20 µM
